In ChEMBL document CHEMBL4145525, “Machine learning prioritizes synthesis of primaquine ureidoamides with high antimalarial activity and attenuated cytotoxicity” (Eur J Med Chem, 2018):
pIC50: −log10 of the molar value.

Experiments:
Plasmodium falciparum = assay: Antiplasmodial activity against erythrocytic stage of Plasmodium falciparum NF54 assessed as reduction in [3H]hypoxanthine incorporation after 48 hrs by liquid scintillation counting method; type: functional, organism-based
Summary of the method: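 Asexual blood-stage NF54 grown in hypoxanthine-free RPMI 1640 with HEPES, NaHCO3, neomycin and Albumax, using washed human A+ erythrocytes at 2.5% hematocrit and 0.3% parasitemia. Compounds were made as 10 mg/ml DMSO stocks and run as eleven 3-fold dilutions, 100 to 0.002 µg/ml. Incubation at 37 °C in 4% CO2, 3% O2, 93% N2. After 48 h, 0.5 µCi 3H-hypoxanthine was added for a further 24 h, then harvested and scintillation counted. IC50 by linear interpolation of sigmoidal curves; averages of 2–3 independent experiments.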

[1] = Selectivity index, ratio of IC50 for rat L6 cells to IC50 for erythrocytic stage of Plasmodium falciparum NF54; type: toxicity; settings: read-out: Ratio IC50
Summary of the method: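 Ratio of the L6 cytotoxicity IC50 to the IC50 against P. falciparum NF54.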

L6 = assay: Cytotoxicity against rat L6 cells assessed as reduction in cell viability after 70 hrs by Alamar blue assay; type: cell-based; settings: L6, 70 h
Summary of the method: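 L6 rat skeletal myoblasts were plated at 4000 cells/well in RPMI 1640 with L-glutamine and 10% FBS. Eleven 3-fold drug dilutions, 100 to 0.002 µg/ml. After 70 h, Alamar Blue was added for 2 h and fluorescence read (ex 536 nm, em 588 nm). IC50 by linear interpolation from sigmoid dose-inhibition curves.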

SW-620 = assay: Cytotoxicity against human SW620 cells assessed as growth inhibition after 72 hrs by MTT assay; type: cell-based; settings: SW-620, 72 h
Summary of the method: (§1)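 Monolayers grown in DMEM or RPMI-1640 with 10% FBS, 2 mM L-glutamine and penicillin/streptomycin at 37 °C, 5% CO2. Seeded at 2×10^4–4×10^4 cells/well and attached for 24 h. Five serial 10-fold dilutions added, final DMSO <0.2%. MTT read-out at 72 h; percentage growth calculated. IC50 by linear interpolation between concentrations bracketing 50% growth; at least two biological replicates.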

HL-60 = assay: Cytotoxicity against human HL60 cells assessed as growth inhibition after 72 hrs by MTT assay; type: cell-based; settings: HL-60, 72 h
NCI-H460 = assay: Cytotoxicity against human NCI-H460 cells assessed as growth inhibition after 72 hrs by MTT assay; type: cell-based; settings: NCI-H460, 72 h; summary of the method: as §1
CAPAN-1 = assay: Cytotoxicity against human Capan1 cells assessed as growth inhibition after 72 hrs by MTT assay; type: cell-based; settings: CAPAN-1, 72 h
Summary of the method: (§2)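 Cells cultured in DMEM or RPMI-1640 with 10% FBS, 2 mM L-glutamine and antibiotics at 37 °C, 5% CO2. Seeded at 2×10^4–4×10^4 cells/well and attached for 24 h before five serial 10-fold compound dilutions, final DMSO <0.2%. MTT at 72 h. IC50 interpolated between the two concentrations flanking 50% growth inhibition; single experiment.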

K562 = assay: Cytotoxicity against human K562 cells assessed as growth inhibition after 72 hrs by MTT assay; type: cell-based; settings: K562, 72 h
HCT-116 = assay: Cytotoxicity against human HCT116 cells assessed as growth inhibition after 72 hrs by MTT assay; type: cell-based; settings: HCT-116, 72 h; summary of the method: as §2
MCF7 = assay: Cytotoxicity against human MCF7 cells assessed as growth inhibition after 72 hrs by MTT assay; type: cell-based; settings: MCF7, 72 h; summary of the method: as §1

Compound | pIC50 (Plasmodium falciparum) | selectivity ratio [1] | pIC50 (L6) | other results
COc1cc(NC(C)CCCNC(=O)NCCCC(C)Nc2cc(OC)cc3cccnc23)c2ncccc2c1 (stereo unspecified) | 5.19 | > 28.1 | < 3.74 | 
COc1ccc(/C=C/C(=O)NCCCC(C)Nc2cc(OC)cc3cccnc23)cc1 (stereo unspecified) | 4.91 | > 19.4 | < 3.62 | 
COc1cc(NC(C)CCCNC(=O)/C=C/c2ccccc2)c2ncccc2c1 (stereo unspecified) | 4.82 | 1.2 | 4.73 | 
COc1cc(NC(C)CCCNC(=O)/C=C/c2ccc(Cl)cc2)c2ncccc2c1 (stereo unspecified) | 4.86 | 1.2 | 4.77 | 
COc1ccc(/C(=N/NC(=O)NNC(=O)NCCCC(C)Nc2cc(OC)cc3cccnc23)c2ccccc2)cc1 (stereo unspecified) | 5.25 | 2.9 | 4.80 | 
COc1cc(NC(C)CCCNC(=O)NNC(=O)N(C)C(c2ccccc2)c2ccccc2)c2ncccc2c1 (stereo unspecified) | 5.00 | 1 | 4.98 | 
COc1cc(NC(C)CCCNC(=O)NNC(=O)NC(c2ccccc2)c2ccc(Cl)cc2)c2ncccc2c1 (stereo unspecified) | 5.12 | 1.1 | 5.08 | 
COc1cc(NC(C)CCCNC(=O)NNC(=O)NCCCC(C)Nc2cc(OC)cc3cccnc23)c2ncccc2c1 (stereo unspecified) | 5.43 | 20.7 | 4.12 | 
COc1cc(NC(C)CCCNC(=O)NNC(=O)Nc2ccc(Cl)c(C(F)(F)F)c2)c2ncccc2c1 (stereo unspecified) | 4.82 |  |  | 
COc1cc(NC(C)CCCNC(=O)NNC(=O)NCCCO)c2ncccc2c1 (stereo unspecified) | 4.23 |  |  | 
COc1cc(NC(C)CCCNC(=O)NNC(=O)NCCCCCO)c2ncccc2c1 (stereo unspecified) | 4.36 |  |  | 
COc1cc(NC(C)CCCNC(=O)NNC(=O)N(CCO)CCO)c2ncccc2c1 (stereo unspecified) | 4.38 | 4.3 | 3.75 | 
COc1cc(NC(C)CCCNC(=O)NNC(=O)NC(CO)(CO)CO)c2ncccc2c1 (stereo unspecified) | 4.18 |  |  | 
COc1cc(NC(C)CCCNC(=O)NC(c2ccccc2)c2ccc(Cl)cc2)c2ncccc2c1 (stereo unspecified) | 5.37 | 32.6 | 3.85 | 
COc1ccc(/C(=N/NC(=O)NCCCC(C)Nc2cc(OC)cc3cccnc23)c2ccccc2)cc1 (stereo unspecified) | 5.39 | > 47.6 | < 3.71 | 
COc1cc(NC(C)CCCNC(=O)NCCNC(c2ccccc2)(c2ccccc2)c2ccccc2)c2ncccc2c1 (stereo unspecified) | 5.82 | > 114 | < 3.77 | 
COc1cc(NC(C)CCCNC(=O)Nc2ccc(Cl)c(C(F)(F)F)c2)c2ncccc2c1 (stereo unspecified) | 4.77 |  |  | 
COc1cc(NC(C)CCCNC(=O)Nc2cc(C(F)(F)F)cc(C(F)(F)F)c2)c2ncccc2c1 (stereo unspecified) | 4.92 | 1.3 | 4.83 | 
COc1cc(NC(C)CCCNC(=O)NNC(=O)Nc2ccc(C(F)(F)F)cc2)c2ncccc2c1 (stereo unspecified) | 4.99 | 1.4 | 4.83 | 
COc1cc(NC(C)CCCNC(=O)NNC(=O)Nc2ccc(Cl)cc2)c2ncccc2c1 (stereo unspecified) | 4.75 | 5.2 | 4.04 | 
COc1cc(NC(C)CCCNC(=O)NNC(=O)Nc2cccc(Cl)c2)c2ncccc2c1 (stereo unspecified) | 4.83 | 3.9 | 4.23 | 
COc1cc(NC(C)CCCNC(=O)NNC(=O)Nc2cccc(C(F)(F)F)c2)c2ncccc2c1 (stereo unspecified) | 4.93 | 2.7 | 4.49 | 
COc1cc(NC(C)CCCNC(=O)NNC(=O)Nc2ccc(Br)cc2)c2ncccc2c1 (stereo unspecified) | 4.75 | 2.2 | 4.41 | 
COc1cc(NC(C)CCCNC(=O)NNC(=O)/C=C/c2cc(OC)c(OC)c(OC)c2)c2ncccc2c1 (stereo unspecified) | 5.35 | 30.7 | 3.86 | 
COc1cc(NC(C)CCCNC(=O)/C=C/c2cc(C(F)(F)F)cc(C(F)(F)F)c2)c2ncccc2c1 (stereo unspecified) | 4.95 | 14 | 3.80 | 
COc1cc(NC(C)CCCNC(=O)/C=C/c2ccc(OC)c(OC)c2)c2ncccc2c1 (stereo unspecified) | 4.92 | > 18.5 | < 3.66 | 
COc1cc(NC(C)CCCNC(=O)NNC(=O)/C=C/c2cccc(C(F)(F)F)c2)c2ncccc2c1 (stereo unspecified) | < 4.71 | < 0.5 | 4.97 | 
COc1cc(NC(C)CCCNC(=O)NNC(=O)NCCc2ccccc2)c2ncccc2c1 (stereo unspecified) | 4.57 |  |  | 

Compound | pIC50 (Plasmodium falciparum) | selectivity ratio [1] | pIC50 (L6) | other results
COc1cc(NC(C)CCCNC(=O)NNC(=O)/C(C)=C/c2ccccc2)c2ncccc2c1 (stereo unspecified) | 4.64 | 1.6 | 4.44 | 
COc1cc(NC(C)CCCNC(=O)/C(C)=C/c2ccccc2)c2ncccc2c1 (stereo unspecified) | < 4.61 |  | < 3.60 | 
COc1cc(NC(C)CCCNC(=O)NNC(=O)/C=C/c2cc(C(F)(F)F)cc(C(F)(F)F)c2)c2ncccc2c1 (stereo unspecified) | < 4.77 |  | < 3.77 | 
COc1cc(NC(C)CCCNC(=O)/C=C/c2cccc(C(F)(F)F)c2)c2ncccc2c1 (stereo unspecified) | 4.81 | 1 | 4.79 | 
COc1cc(NC(C)CCCNC(=O)NNC(=O)/C=C/c2ccc3c(c2)OCO3)c2ncccc2c1 (stereo unspecified) | 4.69 | 0.8 | 4.81 | 
COc1cc(NC(C)CCCNC(=O)NNC(=O)NC(c2ccccc2)c2ccccc2)c2ncccc2c1 (stereo unspecified) | 4.99 |  |  | 
COc1cc(NC(C)CCCNC(=O)NNC(=O)/C=C/c2ccccc2)c2ncccc2c1 (stereo unspecified) | 4.76 | 0.8 | 4.86 | 
COc1cc(NC(C)CCCNC(=O)NNC(=O)/C=C/c2ccc(OC)c(OC)c2)c2ncccc2c1 (stereo unspecified) | < 4.71 | < 1.9 | 4.43 | 
COc1cc(NC(C)CCCNC(=O)NNC(=O)NOCc2ccccc2)c2ncccc2c1 (stereo unspecified) | 4.68 |  |  | 
COc1cc(NC(C)CCCNC(=O)NNC(=O)NC2CCCC2)c2ncccc2c1 (stereo unspecified) | 4.12 |  |  | 
COc1cc(NC(C)CCCNC(=O)NNC(=O)NCc2ccccc2)c2ncccc2c1 (stereo unspecified) | < 3.95 |  |  | 
COc1cc(NC(C)CCCNC(=O)/C=C/c2ccc(C(F)(F)F)cc2)c2ncccc2c1 (stereo unspecified) | 4.89 | 12.4 | 3.80 | 
COc1cc(NC(C)CCCNC(=O)/C=C/c2cc(OC)c(OC)c(OC)c2)c2ncccc2c1 (stereo unspecified) | 5.09 | > 25.9 | < 3.68 | 
COc1cc(NC(C)CCCNC(=O)NNC(=O)/C=C/c2ccccc2F)c2ncccc2c1 (stereo unspecified) | < 4.67 | < 1.2 | 4.60 | 
COc1cc(NC(C)CCCNC(=O)/C=C/c2ccccc2F)c2ncccc2c1 (stereo unspecified) | 4.88 | 0.3 | 5.46 | 
COc1ccc(/C=C/C(=O)NNC(=O)NCCCC(C)Nc2cc(OC)cc3cccnc23)cc1 (stereo unspecified) | 4.65 | 0.2 | 5.44 | 
COc1cc(NC(C)CCCNC(=O)/C=C/c2ccc3c(c2)OCO3)c2ncccc2c1 (stereo unspecified) | 4.66 | 1.3 | 4.54 | 
COc1cc(NC(C)CCCNC(=O)NNC(=O)NC2CCCCC2)c2ncccc2c1 (stereo unspecified) | 4.33 |  |  | 
COc1cc(NC(C)CCCNC(=O)NC(C(=O)Nc2ccc(Br)cc2)c2ccc(Cl)cc2)c2ncccc2c1 (stereo unspecified) | 5.49 | 16.9 | 4.27 | pIC50 (SW-620): 4.49; pIC50 (HL-60): < 4.00; pIC50 (NCI-H460): 4.28; pIC50 (CAPAN-1): < 4.00; pIC50 (K562): < 4.00; pIC50 (HCT-116): < 4.00; pIC50 (MCF7): 4.80
COc1cc(NC(C)CCCNC(=O)NNC(=O)/C=C/c2ccc(C(F)(F)F)cc2)c2ncccc2c1 (stereo unspecified) | < 4.71 | < 1.5 | 4.55 | 
COc1cc(NC(C)CCCNC(=O)NNC(=O)/C=C/c2ccc(Cl)cc2)c2ncccc2c1 (stereo unspecified) | 4.62 | 0.3 | 5.14 | 
COc1cc(NC(C)CCCNC(=O)NC2CCCCC2)c2ncccc2c1 (stereo unspecified) | 4.38 |  |  | 
COc1cc(NC(C)CCCNC(=O)N(C2CCCCC2)C2CCCCC2)c2ncccc2c1 (stereo unspecified) | 5.09 |  |  | 
COc1cc(NC(C)CCCNC(=O)NC2CCCC2)c2ncccc2c1 (stereo unspecified) | 4.18 |  |  | 
COc1cc(NC(C)CCCNC(=O)NCc2ccncc2)c2ncccc2c1 (stereo unspecified) | 4.33 |  |  | 
COc1cc(NC(C)CCCNC(=O)NCCO)c2ncccc2c1 (stereo unspecified) | 4.56 |  |  | 
COc1cc(NC(C)CCCNC(=O)NCCCO)c2ncccc2c1 (stereo unspecified) | 4.28 |  |  | 
